The results in this text go back to the array DNA melting data of Ke et al. (doi:10.1101/2024.01.08.574731).

Data set [1] can be described thus: melting temperature; fluorescence melt of hairpins on a sequencing array, two-state fit, raised by 9.35 °C to match UV melts. The note with it: sodium 0.088 M. Put shortly:
(§1)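 Hairpins were imaged by Cy3 fluorescence on a sequenced MiSeq flow cell with annealed Cy3 and quencher oligos, in 50 mM Na-HEPES pH 8.0, 25 mM NaCl, in 2.5 °C steps up to 60 °C. Bootstrapped two-state fits of normalised signals gave melting temperature and folding enthalpy. Four replicates were combined by inverse variance, and fitted temperatures were raised by 9.35 °C to match UV melts.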

Data set [2] in a line: folding enthalpy; higher = less favourable; fluorescence melt of hairpins on a sequencing array, two-state fit. To be noted: sodium 0.088 M. The procedure, abridged:
as §1

Regarding GTGATGGGAAACCATCGC (.(((((....))))).), the Tm in data set [1] came to 55.1 °C. Further, in data set [2], the folding enthalpy is -23.7 kcal/mol.
Take GTCGGTCGAAAGACTGAC (((.(((....))).))): the Tm in data set [1] stood at 61.2 °C. Also, the folding enthalpy in data set [2] is -38.1 kcal/mol.
On the same counts, the results for GGCATTGGAAACAATGTC (.(((((....))))).) are 48.1 °C and -31.9 kcal/mol.
Regarding GTAAAGGGAAACCTTTGC (.(((((....))))).), the Tm in data set [1] amounted to 37.5 °C. Further, the folding enthalpy in data set [2] was -28.4 kcal/mol.
For the sequence GGCCTCCGAAAGGAGCC (((.(((....)))))), the Tm in data set [1] was found to be 62.4 °C. Besides, in data set [2], the folding enthalpy is -16.5 kcal/mol.
For the sequence GCGGAGCGAAAGCCCGGC ((.(.((....)).).)), the Tm in data set [1] amounted to 53.5 °C. The folding enthalpy in data set [2] is -10.5 kcal/mol.
Take GCGATGACTCGC ((((....)))): the Tm in data set [1] was determined as 47.2 °C. For the same sequence, in data set [2], the folding enthalpy was -21.7 kcal/mol.
On the same counts, the results for GTTAGGACGAAAGTCAAC (((..(((....)))))) are 28.8 °C and -10.7 kcal/mol.
With GCCTATCGAAAGATGGGC (((.(((....))).))), the Tm in data set [1] was found to be 60.1 °C. The folding enthalpy in data set [2] is -34.6 kcal/mol.
GAAAACGAAAGTTTTC ((((((....)))))): the Tm in data set [1] stood at 55 °C. The folding enthalpy in data set [2] is -37.9 kcal/mol.
On to GCTCCCTCGAAAGAGAGC (((..(((....)))))), for which the Tm in data set [1] is 35.6 °C. Also, in data set [2], the folding enthalpy was -19.5 kcal/mol.
Regarding GGGCTCGAAAGAGACCCC ((((((....)))..))), the Tm in data set [1] is 63.8 °C. Also, the folding enthalpy in data set [2] was -12.7 kcal/mol.
With GAAAGCGAAAGCTTTTC ((((((....))).))), the Tm in data set [1] turned out to be 47.1 °C. The folding enthalpy in data set [2] was -12.9 kcal/mol.
On the same counts, the results for GATCTCGACGAGATC ((((((...)))))) are 57.4 °C and -38.9 kcal/mol.
On the same counts, the results for GATCCCTTTTGGGATC ((((((....)))))) are 60.1 °C and -38.3 kcal/mol.
As for GATCACCGAGTGATC ((((((...)))))), the Tm in data set [1] came out at 55.4 °C. Moreover, the folding enthalpy in data set [2] was -34.9 kcal/mol.
For GATCTCCTACGAGATC ((((((....)))))) the same measures were 52.4 °C and -34.5 kcal/mol.
Consider GCCGGAACGAAAGTTGGC (((..(((....)))))), for which the Tm in data set [1] came to 47.4 °C. For the same sequence, in data set [2], the folding enthalpy was -24.3 kcal/mol.
As for GGGCTCGCGAAAGCGCCC (((..(((....)))))), in data set [1], the Tm turned out to be 56.5 °C. Also, the folding enthalpy in data set [2] was -15.7 kcal/mol.
GATCCAGTTATGGATC ((((((....)))))): the Tm in data set [1] was 58.4 °C. Further, in data set [2], the folding enthalpy was -46.4 kcal/mol.
GGCCCAGGAAACTGGACC ((.((((....)))).)): in data set [1], the Tm was 50.5 °C. The folding enthalpy in data set [2] was -32.8 kcal/mol.
For GGAATCGAAAGATTTCC ((((((....))).))), the Tm in data set [1] is 41.5 °C. Moreover, in data set [2], the folding enthalpy is -27 kcal/mol.
For GATCGTGCGGACGATC ((((((....)))))) the same measures were 54.4 °C and -38.6 kcal/mol.
For GTGGTCGCGAAAGCGCAC (((..(((....)))))) the same measures were 44.9 °C and -12.4 kcal/mol.
For GTACTGGGAAACTAGTAC (((((.(....).))))) the same measures were 42.2 °C and -36.8 kcal/mol.
For GTCCTACGAAAGTAAGAC (((.(((....))).))), in data set [1], the Tm turned out to be 37 °C. Besides, the folding enthalpy in data set [2] is -27.3 kcal/mol.
On the same counts, the results for GGGTCTGGAAACAGATCC ((.((((....)))).)) are 51.9 °C and -43.7 kcal/mol.
For the sequence GTTAGGCGAAAGCCAAAC (((.(((....))).))), the Tm in data set [1] was found to be 50.3 °C. Moreover, the folding enthalpy in data set [2] was -15.9 kcal/mol.
As to GAAGAGCGAAAGCTATTC (((.(((....))).))), the Tm in data set [1] was 50 °C. The folding enthalpy in data set [2] is -31 kcal/mol.
Consider GTGACGGGAAACCATCAC ((((.((....)).)))), for which the Tm in data set [1] is 42.1 °C. The folding enthalpy in data set [2] was -32.6 kcal/mol.
For GCCGGGGGAAACCCTGGC (((.(((....))).))), the Tm in data set [1] was 65.4 °C. Besides, the folding enthalpy in data set [2] was -40.9 kcal/mol.
Turning to GCCGTTCGAAAGAAAGGC (((.(((....))).))), the Tm in data set [1] came to 59.3 °C. Also, the folding enthalpy in data set [2] was -28.8 kcal/mol.
Turning to GTTTGCGCGAAAGCGAAC (((..(((....)))))), in data set [1], the Tm was determined as 36.5 °C. Further, the folding enthalpy in data set [2] was -12 kcal/mol.
On the same counts, the results for GGATGCGAAAGCACTCC ((((((....))).))) are 49.6 °C and -29 kcal/mol.
Take GCGGTATTCCGC ((((....)))): the Tm in data set [1] was determined as 56.4 °C. Further, the folding enthalpy in data set [2] is -30.6 kcal/mol.
On the same counts, the results for GATCATTTAATGATC ((((((...)))))) are 48 °C and -27.6 kcal/mol.
CGCGGCCGGAAACGGGCG (((..(((....)))))): the Tm in data set [1] turned out to be 65.6 °C. Further, the folding enthalpy in data set [2] was -12.1 kcal/mol.
GATCTACCGTAGATC ((((((...)))))): the Tm in data set [1] came to 39.1 °C. In addition, the folding enthalpy in data set [2] is -31.6 kcal/mol.
On to GATCAACTCCTTGATC ((((((....)))))), for which the Tm in data set [1] is 44.2 °C. Also, the folding enthalpy in data set [2] was -36.6 kcal/mol.
Turning to GGGATGGGAAACCATCCC (((((((....))))))), the Tm in data set [1] turned out to be 67.4 °C. The folding enthalpy in data set [2] was -41.5 kcal/mol.
With GACTACCGAAAGGTTGTC (((.(((....))).))), in data set [1], the Tm was 53.1 °C. Moreover, the folding enthalpy in data set [2] is -31.3 kcal/mol.
For the sequence GCGCCCGAAAGGGCTCGC ((((((....)))..))), the Tm in data set [1] was 52.4 °C. In addition, the folding enthalpy in data set [2] was -13 kcal/mol.
As for GACCGTGGAAACACAGTC (((.(((....))).))), the Tm in data set [1] turned out to be 40.5 °C. Besides, the folding enthalpy in data set [2] was -23.8 kcal/mol.
On to GATCCGCTCACGGATC ((((((....)))))), for which the Tm in data set [1] came out at 63.3 °C. Moreover, the folding enthalpy in data set [2] is -41.3 kcal/mol.
For the sequence GATCTACTGTTAGATC ((((((....)))))), in data set [1], the Tm was 40.9 °C. Besides, the folding enthalpy in data set [2] was -32.4 kcal/mol.
For the sequence GTGGAAGAAATTCCAC ((((((....)))))), the Tm in data set [1] was found to be 51.8 °C. For the same sequence, the folding enthalpy in data set [2] was -34.8 kcal/mol.
Consider GATCTATCCTTAGATC ((((((....)))))), for which the Tm in data set [1] turned out to be 44.4 °C. Further, the folding enthalpy in data set [2] was -34.1 kcal/mol.
For the sequence GCCATCGAAAGATGAGGC ((((((....)))..))), the Tm in data set [1] was 46.3 °C. Besides, the folding enthalpy in data set [2] was -18.8 kcal/mol.
As to GCTGAGCGAAAGCTAAGC (((.(((....))).))), the Tm in data set [1] amounted to 56.1 °C. For the same sequence, in data set [2], the folding enthalpy was -50.4 kcal/mol.
Regarding GATCAGACTACTGATC ((((((....)))))), in data set [1], the Tm amounted to 49.1 °C. For the same sequence, the folding enthalpy in data set [2] was -33 kcal/mol.
As to GAGGCGCCGAAAGGCCTC (((..(((....)))))), the Tm in data set [1] was 44.3 °C. Also, the folding enthalpy in data set [2] is -13.3 kcal/mol.
For GATCTATGTTTAGATC ((((((....)))))) the same measures were 43.9 °C and -32.9 kcal/mol.
GGAACAGGAAACTGTTTC (.(((((....))))).): in data set [1], the Tm was found to be 44.4 °C. In addition, the folding enthalpy in data set [2] was -31.7 kcal/mol.
For the sequence GAGCGCCCGAAAGGGCTC (((..(((....)))))), the Tm in data set [1] stood at 29.4 °C. The folding enthalpy in data set [2] is -6.69 kcal/mol.
In the case of GCGCATCGAAAGATCGC (((.(((....)))))), in data set [1], the Tm came to 55.8 °C. Moreover, the folding enthalpy in data set [2] was -37 kcal/mol.
